According to ChEMBL document CHEMBL1121923, “N2- and C-7 substituted actinomycin D analogues: synthesis, DNA-binding affinity, and biochemical and biological properties. Structure-activity relationship” (J Med Chem, 1981):

Key:
Calf thymus DNA [1] = assay: Apparent binding constant calf thymus DNA-drug complex; format: nucleic-acid assay; details: Bos taurus
Method in brief: (§1)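 Calf thymus DNA; spectral titration; binding isotherms in 0.01 M phosphate buffer, pH 7.0, 20 °C; Kapp (per base pair) and Bapp (drug binding sites per base pair) taken from Scatchard plot.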

Calf thymus DNA [2] = assay: Apparent number of binding sites per base pairs in DNA; format: nucleic-acid assay; details: Bos taurus; method in brief: as §1
P388 [3] = assay: Concentration required for 50% inhibition of incorporation of labeled uridine by P388 cells for the synthesis of RNA (in vitro); e indicates values are high and variable; format: functional, cell-based; details: Mus musculus
Calf thymus DNA [4] = assay: Apparent number of binding sites per base pairs in DNA; Not measurable; format: nucleic-acid assay; details: Bos taurus; method in brief: as §1
P388 [5] = assay: Concentration required for 50% inhibition of incorporation of labeled thymidine by p388 cells for synthesis of DNA (in vitro); e indicates values are high and variable; format: functional, cell-based; details: Mus musculus

SMILES | K app (Calf thymus DNA [1]) | Bapp (Calf thymus DNA [2]) | ED50 (P388 [3]) | Bapp (Calf thymus DNA [4]) | ED50 (P388 [5])
CCCOc1cc(C(=O)N[C@@H]2C(=O)N[C@H](C(C)C)C(=O)N3CCC[C@@H]3C(=O)N(C)CC(=O)N(C)[C@@H](C(C)C)C(=O)O[C@@H]2C)c2nc3c(C(=O)N[C@H]4C(=O)N[C@@H](C(C)C)C(=O)N5CCC[C@H]5C(=O)N(C)CC(=O)N(C)[C@H](C(C)C)C(=O)O[C@H]4C)c(N)c(=O)c(C)c-3oc2c1C | 2.1e+06 M⁻¹ | 0.078 | – | – | –
Cc1c2oc3c(C)c(O)c(N)c(C(=O)N[C@H]4C(=O)N[C@@H](C(C)C)C(=O)N5CCC[C@H]5C(=O)N(C)CC(=O)N(C)[C@H](C(C)C)C(=O)O[C@H]4C)c3nc-2c(C(=O)N[C@@H]2C(=O)N[C@H](C(C)C)C(=O)N3CCC[C@@H]3C(=O)N(C)CC(=O)N(C)[C@@H](C(C)C)C(=O)O[C@@H]2C)c/c1=N/Cc1ccco1 | 3.8e+06 M⁻¹ | 0.055 | – | – | –
Cc1c2oc3c(C)c(O)c(N)c(C(=O)N[C@H]4C(=O)N[C@@H](C(C)C)C(=O)N5CCC[C@H]5C(=O)N(C)CC(=O)N(C)[C@H](C(C)C)C(=O)O[C@H]4C)c3nc-2c(C(=O)N[C@@H]2C(=O)N[C@H](C(C)C)C(=O)N3CCC[C@@H]3C(=O)N(C)CC(=O)N(C)[C@@H](C(C)C)C(=O)O[C@@H]2C)c/c1=N/Cc1ccc(Cl)c(Cl)c1 | 2.6e+07 M⁻¹ | 0.058 | – | – | –
Cc1c2oc3c(C)c(OCc4ccc(Cl)cc4)cc(C(=O)N[C@@H]4C(=O)N[C@H](C(C)C)C(=O)N5CCC[C@@H]5C(=O)N(C)CC(=O)N(C)[C@@H](C(C)C)C(=O)O[C@@H]4C)c3nc-2c(C(=O)N[C@H]2C(=O)N[C@@H](C(C)C)C(=O)N3CCC[C@H]3C(=O)N(C)CC(=O)N(C)[C@H](C(C)C)C(=O)O[C@H]2C)c(N)c1=O | 100000 M⁻¹ | – | High and variable values | Not measurable | High and variable values
Cc1c2oc3c(C)c(OCc4ccc([N+](=O)[O-])cc4)cc(C(=O)N[C@@H]4C(=O)N[C@H](C(C)C)C(=O)N5CCC[C@@H]5C(=O)N(C)CC(=O)N(C)[C@@H](C(C)C)C(=O)O[C@@H]4C)c3nc-2c(C(=O)N[C@H]2C(=O)N[C@@H](C(C)C)C(=O)N3CCC[C@H]3C(=O)N(C)CC(=O)N(C)[C@H](C(C)C)C(=O)O[C@H]2C)c(N)c1=O | 100000 M⁻¹ | – | High and variable values | Not measurable | High and variable values
Cc1c2oc3c(C)c(OCc4ccc(Cl)c(Cl)c4)cc(C(=O)N[C@@H]4C(=O)N[C@H](C(C)C)C(=O)N5CCC[C@@H]5C(=O)N(C)CC(=O)N(C)[C@@H](C(C)C)C(=O)O[C@@H]4C)c3nc-2c(C(=O)N[C@H]2C(=O)N[C@@H](C(C)C)C(=O)N3CCC[C@H]3C(=O)N(C)CC(=O)N(C)[C@H](C(C)C)C(=O)O[C@H]2C)c(N)c1=O | 10000 M⁻¹ | – | High and variable values | Not measurable | High and variable values
COc1cc(C(=O)N[C@@H]2C(=O)N[C@H](C(C)C)C(=O)N3CCC[C@@H]3C(=O)N(C)CC(=O)N(C)[C@@H](C(C)C)C(=O)O[C@@H]2C)c2nc3c(C(=O)N[C@H]4C(=O)N[C@@H](C(C)C)C(=O)N5CCC[C@H]5C(=O)N(C)CC(=O)N(C)[C@H](C(C)C)C(=O)O[C@H]4C)c(N)c(=O)c(C)c-3oc2c1C | 7.7e+06 M⁻¹ | 0.11 | – | – | –
Cc1c2oc3c(C)c(O)c(N)c(C(=O)N[C@H]4C(=O)N[C@@H](C(C)C)C(=O)N5CCC[C@H]5C(=O)N(C)CC(=O)N(C)[C@H](C(C)C)C(=O)O[C@H]4C)c3nc-2c(C(=O)N[C@@H]2C(=O)N[C@H](C(C)C)C(=O)N3CCC[C@@H]3C(=O)N(C)CC(=O)N(C)[C@@H](C(C)C)C(=O)O[C@@H]2C)cc1=O | 3.2e+07 M⁻¹ | 0.1 | – | – | –
Cc1c2oc3c(C)c(O)c(N)c(C(=O)N[C@H]4C(=O)N[C@@H](C(C)C)C(=O)N5CCC[C@H]5C(=O)N(C)CC(=O)N(C)[C@H](C(C)C)C(=O)O[C@H]4C)c3nc-2c(C(=O)N[C@@H]2C(=O)N[C@H](C(C)C)C(=O)N3CCC[C@@H]3C(=O)N(C)CC(=O)N(C)[C@@H](C(C)C)C(=O)O[C@@H]2C)c/c1=N/Cc1ccc[nH]1 | 9.2e+07 M⁻¹ | 0.055 | – | – | –
